Screens as filed in PubChem BioAssay.
OX1R antag-1: OX1R (human) antagonism. actives 1.8% (n = 330,000). AID 485270. inhibition, % at 6.6 µM. OX1R-expressing cells, FRET antagonist read-out. O43613; in the data active = inhibition mostly above about 38%, no sharp cut-off; inactive = mostly below about 40%
Target sequence (O43613 whole entry, looked up): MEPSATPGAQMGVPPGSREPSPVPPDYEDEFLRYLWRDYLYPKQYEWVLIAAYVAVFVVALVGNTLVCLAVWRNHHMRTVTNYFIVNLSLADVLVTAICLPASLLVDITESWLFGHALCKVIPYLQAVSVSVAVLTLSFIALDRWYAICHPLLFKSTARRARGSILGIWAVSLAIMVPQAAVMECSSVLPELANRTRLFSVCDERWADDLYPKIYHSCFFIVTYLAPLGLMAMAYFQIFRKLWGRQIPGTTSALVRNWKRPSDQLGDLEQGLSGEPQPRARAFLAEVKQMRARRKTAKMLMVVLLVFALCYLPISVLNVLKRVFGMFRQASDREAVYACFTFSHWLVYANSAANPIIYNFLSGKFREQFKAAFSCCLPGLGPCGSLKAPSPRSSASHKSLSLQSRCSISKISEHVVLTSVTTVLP
TAAR1 ag: human TAAR1 agonism. CHO RD-HGA16 TAAR1, Fluo-8 calcium fluorescence; vehicle wells 0%, saturating PEA agonist 100%. activation, % at 3 µM. AID 624467. actives 0.99% (n = 360,000);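 active = activation above the mean activation of all test compounds in the run plus 3 SD, cut at about 38% in these data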
Target sequence (Q96RJ0 whole entry, looked up): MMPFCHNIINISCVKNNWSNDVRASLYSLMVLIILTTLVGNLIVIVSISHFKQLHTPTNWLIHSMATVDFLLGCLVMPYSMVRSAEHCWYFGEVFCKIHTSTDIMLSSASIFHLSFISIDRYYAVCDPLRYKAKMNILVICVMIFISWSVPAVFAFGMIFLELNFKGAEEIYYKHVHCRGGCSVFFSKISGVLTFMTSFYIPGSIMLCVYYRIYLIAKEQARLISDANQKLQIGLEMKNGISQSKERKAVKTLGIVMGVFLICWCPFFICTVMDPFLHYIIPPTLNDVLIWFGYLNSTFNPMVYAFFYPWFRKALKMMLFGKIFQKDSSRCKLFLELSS
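test system = CHO RD-HGA16 cells carrying human TAAR1 plus Gα16 | schedule = 17-24 h seeding, 75 min 37 °C dye, 30 min RT | compound dosing = 3 µM single concentration | control set = DMSO and PEA EC100 | replicates = n 1 | signal = Fluo-8 fluorescence, 5 s baseline then 140 s kinetic read | measure = percent activation vs PEA EC100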
TAAR1 antagonist: antagonists of human TAAR1 | Q96RJ0 | actives 1.5% (n = 360,000) | inhibition, % at 3 µM | CHO RD-HGA16 TAAR1, Fluo-8 calcium fluorescence, antagonist | AID 624466;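 active = inhibition above a per-plate cutoff, the mean inhibition of test compounds on that plate plus 3 SD, cut at about 49% in these data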
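Assay system: RD-HGA16 CHO cells with stable hTAAR1 and Gα16 / Reagent: EC80 β-phenethylamine stimulus / Doses: 3 µM, single point / Timing: dye loading 75 min at 37 °C, then 30 min room temperature / Measured by: Fluo-8 intracellular calcium dye fluorescence, real-time kinetic reads / Controls: vehicle wells and EC80 agonist wells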
GPR7 antag: blocks human GPR7 receptor signaling; P48145; GPR7-expressing cells, fluorescence antagonist assay; inhibition, % at 4.4 µM; actives 1.1% (n = 290,000); AID 1861; in the data active = inhibition above about 16%, passing the limit was not always enough;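 also: cells stimulated with the agonist NPW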
CHO parental Ca: signal in parental CHO cells, OX1R antagonist counter-screen; parental CHO-K1, ATP-induced calcium, Fluo-8 fluorescence; inhibition, % at 5.6 µM; actives 0.63% (n = 330,000);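 active = inhibition above that plate's mean sample inhibition plus 3 SD, cut at about 26% in these data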
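Measured by: calcium-sensitive Fluo-8 fluorescence / Test system: CHO parental line / Controls: ATP-challenged DMSO wells low, unchallenged DMSO wells high / Measure: % inhibition / Compound: single nominal dose of 5.6 µM per compound / Replicates: single well per compound, no replicates / Reagent: ATP as calcium-mobilizing challenge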
OX1R antag-2: blocks the human orexin 1 receptor | CHO/OX1R cells, Fluo-8 calcium fluorescence, orexin A | actives 0.43% (n = 330,000) | inhibition, % at 5 µM | AID 434989;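 active = inhibition above its plate's threshold, mean inhibition of all tested compounds on the plate plus 3 SD, cut at about 37% in these data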
Of the large screens only hits and unclear results are named; the others gave an inactive call. Hits are enriched below; roughly 4.5% of the tested compounds scored in any of these assays.

Cc1ccc2c(c1)S(=O)(=O)N(C)C(c1ccccc1)=C2	TAAR1 antagonist 53 (no result: OX1R antag-1, GPR7 antag, CHO parental Ca, OX1R antag-2)
CC1(C(=O)NCc2cccc(Cl)c2)Cc2c(-c3ccc4c(c3)OCO4)ccnc2O1 (centres undefined)	none (no result: OX1R antag-1, GPR7 antag, CHO parental Ca, OX1R antag-2)
COc1ccc(C)cc1NC(=O)C1CCCCN1S(=O)(=O)c1ccccc1 (centres undefined)	OX1R antag-1 65.9 (no result: GPR7 antag)
CC(c1ccco1)N(C(=O)c1cccc(Br)c1)c1ccccn1 (centres undefined)	none
C=CCn1c(SCC(=O)Nc2cccc(S(N)(=O)=O)c2)nc2sc(C)c(C)c2c1=O	OX1R antag-1 33 (no result: GPR7 antag)
CCn1cnc2cc(NC(=O)c3ccco3)ccc21	none
CCCCN(C(=O)c1cc(=O)[nH]c2ccccc12)c1c(N)n(CCC)c(=O)[nH]c1=O	OX1R antag-1 80.4 (no result: TAAR1 ag, TAAR1 antagonist)
O=c1cc(C(F)(F)F)[nH]c2c(C(F)(F)F)cccc12	OX1R antag-1 67 (no result: TAAR1 ag, TAAR1 antagonist)
CCN(CC)c1ccc(-c2nnc(SCC(=O)N(CCOC)c3c(N)n(CC(C)C)c(=O)[nH]c3=O)o2)cc1	OX1R antag-1 57 (no result: GPR7 antag)
CC(=O)c1cccc(N(C(=O)c2ccccn2)C(C(=O)NC2CCCCC2)c2ccccc2)c1 (centres undefined)	none
O=C1/C(=N\S(=O)(=O)c2cccs2)C([n+]2cccc(Cc3ccccc3)c2)=C([O-])c2ccccc21	OX1R antag-1 48.2, CHO parental Ca 50.7 (no result: TAAR1 ag, TAAR1 antagonist)
CC(=O)c1ccc(NC(=S)NCc2ccc(Cl)cc2Cl)cc1	CHO parental Ca 40, OX1R antag-2 40
COc1ccccc1NC(=O)c1ccccc1NS(=O)(=O)c1cccs1	none
COc1cccc(CN(CCC(C)C)S(=O)(=O)c2cc(Br)ccc2Br)c1	none (no result: OX1R antag-1, GPR7 antag, CHO parental Ca, OX1R antag-2)
O=[N+]([O-])c1ccc(S(=O)(=O)NCCc2ccncc2)cc1	OX1R antag-1 43
COc1cc(CNCc2ccc(SC)cc2)cc(OC)c1	none
CCCn1nnc(NC(=O)c2ccc([N+](=O)[O-])cc2Cl)n1	OX1R antag-1 63
CCn1nc(C)c(CNC(=O)CCc2nnc(-c3ccc(C(C)=O)s3)o2)c1C	OX1R antag-1 63
O=[N+]([O-])c1cnc(Sc2ccncn2)s1	OX1R antag-1 72
CC(C)c1cc(C(=O)Nc2cc(Br)ccc2O)no1	CHO parental Ca 30
COC(=O)Cc1nnn2c1[C@H](C)[C@H](c1ccccc1Br)OC[C@H](C)C2	none (no result: OX1R antag-1, GPR7 antag, CHO parental Ca, OX1R antag-2)
O=C(O)C1C2C=CC(C2)C1C(=O)NCc1cccc(Cl)c1 (centres undefined)	none
COCCN(Cc1ccccc1)C(=S)Nc1ccc(OC(F)F)cc1	none
CCOC(=O)C1CCN(C(=O)c2ccc(N3CCOCC3)c([N+](=O)[O-])c2)CC1	none (no result: GPR7 antag)
CC(C)(C)c1ccc(C(=O)N2CCC(=O)N(C(COCc3ccccc3)Cc3ccccc3)CC2)cc1 (centres undefined)	TAAR1 antagonist 74
COc1ccc(C(=O)NCCc2c[nH]c3ccccc23)cc1OC	none
CC(Oc1ccc(Br)cc1)C(=O)Nc1ccc(S(=O)(=O)Nc2nccs2)cc1 (centres undefined)	none
COC1C(O)CCC2(CO2)C1C1(C)OC1CC=C(C)C (centres undefined)	none (no result: OX1R antag-1, GPR7 antag, CHO parental Ca, OX1R antag-2)
COc1ccc(NC(=O)C2CCCCN2S(=O)(=O)c2ccccc2)cc1S(=O)(=O)N1CCOCC1 (centres undefined)	TAAR1 antagonist 58.2 (no result: OX1R antag-1, GPR7 antag, CHO parental Ca, OX1R antag-2)
CCOC(=O)c1cc(-c2ccccc2)n(Cc2cc(CC)no2)n1	none (no result: GPR7 antag)
COC(=O)[C@]12C[C@H](CC(=O)NCCCCc3ccccc3)C(=O)N(Cc3ccccc3)C1=C[C@H](C(C)C)O[C@@H]2C1CC1	none (no result: OX1R antag-1, GPR7 antag, CHO parental Ca, OX1R antag-2)
Cc1ccc(-c2cnc(NC(=O)c3cccc(Br)c3)s2)c(C)c1	none
O=C(Nc1nc(-c2ccccc2)cs1)c1ccc(N2CCOCC2)c([N+](=O)[O-])c1	OX1R antag-1 80, CHO parental Ca 41 (no result: TAAR1 ag, TAAR1 antagonist)
Cc1nc(-c2cccc(NC(=O)c3cccc(S(=O)(=O)N4CCCC4)c3)c2)cs1	TAAR1 antagonist 53 (no result: GPR7 antag)
CCc1c(C)c(C#N)c2[nH]c3ccccc3n2c1=S	none
O=C(NC(=S)Nc1cccc(NC(=O)c2ccc(Cl)cc2Cl)c1)c1cccs1	none
O=C(NCc1cccnc1)/C(=C\c1ccc(-c2ccc(Br)cc2)o1)S(=O)(=O)c1ccccc1	GPR7 antag 23
C[C@@H]1ON(C)[C@H]2C[C@H]3c4[nH]c5cccc(-c6ccccc6F)c5c4CCN3C(=O)[C@@H]12	none (no result: OX1R antag-1, GPR7 antag, CHO parental Ca, OX1R antag-2)
COc1ccccc1OCCNC(=O)CN(c1cccc(C)c1)S(=O)(=O)c1ccccc1	OX1R antag-1 72, TAAR1 antagonist 49
O=C(NCc1cccnc1)c1csc([C@@H]2O[C@H](CO)[C@H](O)[C@H](O)[C@H]2O)n1	none (no result: OX1R antag-1, GPR7 antag, CHO parental Ca, OX1R antag-2)
COc1ccccc1C(=O)NCc1ccccn1	none
COc1ccc(NC(=O)N(C)C[C@H]2Oc3c(NC(=O)Nc4ccc(C(F)(F)F)cc4)cccc3C(=O)N([C@H](C)CO)C[C@@H]2C)cc1	TAAR1 antagonist 73 (no result: GPR7 antag)
Cc1nc(NC(=O)CSc2nnnn2Cc2ccccc2)sc1C	none
O=C(Nc1ccccc1C(=O)Nc1nnc(C(F)(F)F)s1)c1ccccc1Cl	OX1R antag-1 80, CHO parental Ca 54, OX1R antag-2 37
CN1/C(=C\C(=O)c2cncc(Br)c2)C(C)(C)c2ccccc21	CHO parental Ca 38.6
Cc1cc(N2CCCC2)ccc1/C=C1\NC(=S)N(C)C1=O	TAAR1 ag 51, CHO parental Ca 41, OX1R antag-2 48
CC(C)N(C)c1ncnc2c1ncn2[C@H]1CN(Cc2cccs2)C[C@@H](CO)O1	none (no result: OX1R antag-1, GPR7 antag, CHO parental Ca, OX1R antag-2)
O=C(CSc1ccc2ccccc2c1)NC1CCCc2ccccc21 (centres undefined)	OX1R antag-1 70.7
C=CCOC(=O)C(C#N)c1nc2ccccc2nc1N1CCN(c2ccccc2OC)CC1 (centres undefined)	TAAR1 antagonist 49
CC1=Nc2ccccc2/C1=C/c1c(N)n2c(S(=O)(=O)C(C)C)nsc2nc1=O	none
COc1ccc2[nH]c(=O)c(CN(Cc3cccs3)S(=O)(=O)c3cccc4nsnc34)cc2c1	TAAR1 antagonist 53
COC(=O)C1=C(N)Oc2cc(C)n(CC3CCCO3)c(=O)c2C1c1ccc(Cl)cc1 (centres undefined)	none
COc1cccc(CNC(=O)CSc2nc3ccc(C)cc3[nH]2)c1	OX1R antag-1 41.7
CC1CCC2(CC1)NC(=O)N(CC(=O)Nc1ccc(N3CCOCC3)cc1)C2=O (centres undefined)	CHO parental Ca 71
O=C(NC1CCCCCC1)c1[nH]c(C(F)(F)F)nc1-c1ccccc1	none (no result: OX1R antag-1, GPR7 antag, CHO parental Ca, OX1R antag-2)
O=C(c1ccccc1)N1CCC2CCN(S(=O)(=O)c3ccccc3)CC21 (centres undefined)	none (no result: OX1R antag-1, GPR7 antag, CHO parental Ca, OX1R antag-2)
O=C(COC(=O)/C=C/c1ccc(F)cc1)NC1CC1	none (no result: GPR7 antag)
CC1(C(=O)NCc2ccc(C(F)(F)F)cc2)CCN1Cc1ccccc1OC(F)F (centres undefined)	TAAR1 antagonist 56 (no result: OX1R antag-1, GPR7 antag, CHO parental Ca, OX1R antag-2)
O=C(Nc1ccc(F)cc1)C1CCN(c2ncnc3c2nc2n3CCCCC2)CC1	CHO parental Ca 65
COc1cc2c(cc1NC(=O)Nc1ccc(C)cc1)oc1ccccc12	none
COc1c(Cl)cc(Cl)cc1C(=O)Nc1ccc(NC(=O)c2cccs2)cc1	TAAR1 antagonist 69
CN(C)NC(=O)c1ccc([N+](=O)[O-])s1	OX1R antag-1 67
Cc1cccc(OC(C)C(=O)Nc2cc(Cl)ccc2-n2cncn2)c1 (centres undefined)	none (no result: GPR7 antag)
